This is an account of results in PubChem BioAssay AID1385 (PCMD, 2008).

Among all 200,000 compounds or so, about 170 (0.085%) were called active. What follows is part of a selection rich in actives, with near analogues and random picks from the rest. Unmarked numbers belong to inactive results.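 Rule for the calls: active = inhibition above 40% at the single screening dose; inactive = the rest.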

The target of this assay is DNA repair protein RAD51 homolog 1 (Homo sapiens) (UniProt Q06609). The experiment in a line: blockers of RAD51-mediated homologous recombination – biochemical, fluorescence, primary screen (AID 1385).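 Note: 0% = DMSO control wells and 100% = blanks with heterologous ssDNA.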 As to conditions: hRad51 DNA strand exchange, fluorescence dequenching; at 10 µM; stronger effect = higher value. In a few lines: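 Material: human Rad51–ssDNA filaments; Probe or stimulus: labelled 47-mer dsDNA for strand exchange; Doses: single 10 µM dose; Incubation: 37 °C 15-min filament assembly, 30-min compound preincubation, 15-min exchange; Technique: FRET fluorescence dequenching, excitation 485 nm, emission 520 nm; Measure: Fluorescence-based percent inhibition, control- and blank-normalised; Benchmarks: plate control and blank wells.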
Sequence of DNA repair protein RAD51 homolog 1 (Homo sapiens) (Q06609 whole entry, looked up): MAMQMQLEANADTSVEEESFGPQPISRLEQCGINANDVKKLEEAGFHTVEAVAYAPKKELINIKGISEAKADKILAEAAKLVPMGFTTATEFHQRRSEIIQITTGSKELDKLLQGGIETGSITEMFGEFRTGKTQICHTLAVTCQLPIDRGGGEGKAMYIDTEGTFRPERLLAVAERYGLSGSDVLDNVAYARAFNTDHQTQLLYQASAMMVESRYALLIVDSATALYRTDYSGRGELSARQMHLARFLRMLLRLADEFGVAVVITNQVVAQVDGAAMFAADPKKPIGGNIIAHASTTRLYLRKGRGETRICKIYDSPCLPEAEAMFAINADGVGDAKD
`CCCc1nc2c(c(=O)c3ccccc3n2C)c(=O)n1-c1cc(C)cc(C)c1`: the inhibition is 20%. In the case of `N#Cc1ccc(Oc2ccc(C(F)(F)F)cc2NC(=O)c2ccc(F)cc2)cc1`, the inhibition is 18.6%. For the compound `COC(=O)c1ccc(C(NC(=O)OCc2ccccc2)/C(F)=C/[C@@H](C)C(=O)O)cc1` (stereo partly drawn), the inhibition is -2.27%. To `Cc1cc(N)n(-c2ccc(S(=O)(=O)N3CCCC3)cc2[N+](=O)[O-])n1` belongs 4.97%; to `O=C1N[C@H](Cc2ccccc2)C(=O)N[C@H]1Cc1cn(S(=O)(=O)c2ccccc2)c2ccccc12`, -3.92%.

Consider `Cc1cc(C)cc(NC(=O)NC2CCN(CC(=O)Nc3cccc(Cl)c3C)CC2)c1`, for which the inhibition was -8.77%. For `O=C(c1ccc(F)cc1)n1c(=S)nc2ccccn21` the value was 15.3%. Regarding `Cc1nc2cc(NC(=O)Nc3cccc(F)c3)ccc2n1C`, the inhibition is 2.24%. As for `O=C(O)CC12CC3CC(C1)CC(n1ncc(NCc4ccc(F)cc4)c(Cl)c1=O)(C3)C2`, the inhibition is -1.62%. For `COc1ccc(/C(C)=N/N2CCOCC2)c(O)c1` the value was 16.1%; for `OCC[C@H]1C[C@H](O)[C@@H](O)[C@]2(CCCCO2)O1`, -1.38%; for `COc1ccc(Cc2nnc(NS(=O)(=O)Cc3ccccc3)s2)cc1`, -0.75%. To `CCc1nc(NCCO)c(C#N)c2c1CCCC2` belongs 18.4%; to `O=C(Nc1cccc2c1N(C(=O)c1ccco1)CCC2)c1ccco1`, 15.4%. To `COc1ccc(CN2CC[C@H]3C=CC[C@@H](C(=O)N4CCOCC4)[C@H]3C2=O)cc1OC` belongs -2.64%; to `COc1ccccc1/C=C/C=N/NC(=O)CN1CCN(Cc2ccccc2)CC1`, -30.5%.

Consider `Cc1ccc(-c2nc(SCC(=O)Nc3ccccc3OC(F)F)c3c(C)c(C(=O)O)sc3n2)cc1`, for which the inhibition was -23.3%. For `CC1(C)CC(=O)C=C(Nc2ccccc2)C1`, the inhibition is 8.69%. To `O=C(CCl)Nc1cccc(CP(=O)(c2ccccc2)c2ccccc2)c1` belongs 3.48%; to `Clc1ccc(C[n+]2cc(-c3ccc(Cl)cc3)n3c2CCC3)cc1`, 16.8%. Consider `Cc1ccc(NC(=O)/C(=C/c2ccc([N+](=O)[O-])cc2)NC(=O)c2ccccc2)cc1`, for which the inhibition is -17.5%. In the case of `N#CC1=C(N)Oc2c(ccc3cccnc23)C1c1ccncc1` (stereo not drawn), the inhibition is 12.7%. `CCn1c(CN2C(=O)CSc3ccccc32)n[nH]c1=S`: the inhibition was 3.47%.

Take `NS(=O)(=O)c1ccc(CNC(=O)c2cnccn2)cc1`: the inhibition was 7.99%. With `O=[N+]([O-])C(=c1ccc2c(c1)N1C3=C(CCCC3)CC3CCCCC31N=2)[N+](=O)[O-]` (stereo not drawn), the inhibition is -20.4%. For `COc1ccc(NC(=O)C2=C(C)NC(=O)NC2c2ccccc2[N+](=O)[O-])cc1` (stereo not drawn) the value was 0.69%; for `O=[N+]([O-])c1cc([N+](=O)[O-])c2cccnc2c1O`, 5.92%; for `CCOC(=O)c1ccc(S(=O)(=O)N(CCO)Cc2cc3cc(OC)c(OC)cc3[nH]c2=O)cc1`, -11%. For `CCOc1cc(NC(=O)c2ccccn2)c(OCC)cc1NC(=O)c1ccc(OC)cc1` the value was 0.44%; for `O=C(CCc1ccccc1)NNc1ccc(F)cc1`, 4.26%. On to `CC(C)(C)n1cnnc1Sc1ccc([N+](=O)[O-])cn1`, for which the inhibition is 25.8%. Turning to `Cc1ccc2c(c1)nnc1nnc(SCC(=O)O)n12`, the inhibition was 3.89%.

For `O=C(Cc1cccc2ccccc12)NNC(=O)Nc1ccc(Cl)cc1`, the inhibition is 18.3%.

Consider `Cc1ccc(N2C(=O)CN=C2Nc2nc(C)cc(C)n2)cc1`, for which the inhibition was 7.92%.

With `COc1ccccc1-n1c(SCC(=O)O)nc2sc3c(c2c1=O)CCC3`, the inhibition is 4.79%. For `Cn1cnc(S(=O)(=O)Nc2ccc3c(c2)OCCO3)c1`, the inhibition is 10.8%. To `Cc1ccc(-c2csc(-c3cc(C)on3)n2)cc1` belongs 9.91%; to `COc1ccc(NS(=O)(=O)c2ccc(N3CCOCC3)c(NC(=O)c3ccccc3Br)c2)cc1`, 17%; to `O=C(Cn1cnc2ccccc2c1=O)Nc1cccc(S(=O)(=O)N2CCCCC2)c1`, 11.5%.

As for `Cc1cccc(N2CCN(Cc3nc(C4CC4)no3)CC2)n1`, the inhibition is -8.44%. To `Cc1c(NC(=O)CN2C(=O)C(=O)N(Cc3ccccc3)C2=O)c(=O)n(-c2ccccc2)n1C` belongs 1.05%; to `COc1ccccc1-n1cn[nH]c1=S`, 26.3%. For `CC(=O)c1ccc(NC(=O)C2CC(=O)Nc3nc4ccccc4n32)cc1` (stereo not drawn) the value was -1.17%; for `COc1cc(OC)c(OC)cc1/C=N/Nc1ncnc2c1[nH]c1ccc(C)cc12`, -8.84%. In the case of `CNC(=S)NNC(=O)c1oc2nc(-c3ccccc3)cc(-c3ccco3)c2c1N`, the inhibition is -38.4%. On to `NNC(=O)c1ccc(COCC(F)(F)C(F)F)cc1`, for which the inhibition is 1.4%. `FC(F)(F)c1cccc(-c2nc(COc3ccc(Cl)cc3Cl)no2)c1`: the inhibition is 4.51%. `CC(=O)NCc1ccc(S(=O)(=O)NC2CCN(Cc3ccccc3)CC2)cc1`: the inhibition is -43.1%. For `CCOC(=O)CN(C(=O)COc1nc(C)cc(C)c1C#N)c1ccc(Cl)cc1`, the inhibition is 1.01%. Consider `Cn1c(SCC(=O)N/N=C/c2ccc(O)c(O)c2)nc2ccccc21`, for which the inhibition is -10.2%. To `CCOc1ccc(C2NC(=S)NC3=C2CCc2ccccc23)cc1` (stereo not drawn) belongs 5.83%; to `CC(=O)N/C(=C\c1ccc(F)cc1)C(=O)NC(Cc1ccccc1)C(=O)O` (stereo not drawn), 5.67%; to `CC1(C)CCSC(/C=C/c2ccccc2)=N1`, 10.2%. For `O=C(O)COCC(=O)NCc1csc2ccc(Cl)cc12` the value was 15%; for `COc1cc(N2C(=O)CC3(CCCC3)CC2=O)cc(OC)c1OC`, -3.47%. Regarding `Cc1ccnc(NC(=O)c2ccc(NC(=O)c3ccco3)cc2)c1`, the inhibition was -5.85%. `Fc1ccc(Nc2nnns2)cc1`: the inhibition is -7.15%. For `Cc1cc(C)nc(Nc2n[nH]c(-c3ccccc3N)n2)n1` the value was 22.9%; for `CCN(CC)CCOc1ccc2c(c1)C(=NNC(=O)c1ccccn1)c1cc(OCCN(CC)CC)ccc1-2`, 99% (active); for `O=C(O)c1ccc(/C=N/Nc2nc(N3CCCCC3)nc(N3CCCCC3)n2)cc1`, 8.17%. For `CCCc1c(C(=O)Nc2ccc(F)cc2)cnn1-c1ccccc1` the value was -9.46%. As for `Cc1cc(=O)oc2cc(OCC(=O)Nc3nnc(C4CC4)s3)ccc12`, the inhibition was 27.8%. For `CCSC1=NCCN1C(=O)c1ccc(S(=O)(=O)N(CC)CC)cc1` the value was 40.5% (active).
